From ChEMBL document CHEMBL1142258, “Discovery of a series of aminopiperidines as novel iNOS inhibitors” (Bioorg Med Chem Lett, 2008)

How the values were obtained:
[1] = biological target: T1, Nitric oxide synthase 3 (Homo sapiens) (UniProt P29474); assay: Inhibition of human eNOS expressed in insect SF9 cells at 10 uM after 1 hr
T1 sequence (whole entry): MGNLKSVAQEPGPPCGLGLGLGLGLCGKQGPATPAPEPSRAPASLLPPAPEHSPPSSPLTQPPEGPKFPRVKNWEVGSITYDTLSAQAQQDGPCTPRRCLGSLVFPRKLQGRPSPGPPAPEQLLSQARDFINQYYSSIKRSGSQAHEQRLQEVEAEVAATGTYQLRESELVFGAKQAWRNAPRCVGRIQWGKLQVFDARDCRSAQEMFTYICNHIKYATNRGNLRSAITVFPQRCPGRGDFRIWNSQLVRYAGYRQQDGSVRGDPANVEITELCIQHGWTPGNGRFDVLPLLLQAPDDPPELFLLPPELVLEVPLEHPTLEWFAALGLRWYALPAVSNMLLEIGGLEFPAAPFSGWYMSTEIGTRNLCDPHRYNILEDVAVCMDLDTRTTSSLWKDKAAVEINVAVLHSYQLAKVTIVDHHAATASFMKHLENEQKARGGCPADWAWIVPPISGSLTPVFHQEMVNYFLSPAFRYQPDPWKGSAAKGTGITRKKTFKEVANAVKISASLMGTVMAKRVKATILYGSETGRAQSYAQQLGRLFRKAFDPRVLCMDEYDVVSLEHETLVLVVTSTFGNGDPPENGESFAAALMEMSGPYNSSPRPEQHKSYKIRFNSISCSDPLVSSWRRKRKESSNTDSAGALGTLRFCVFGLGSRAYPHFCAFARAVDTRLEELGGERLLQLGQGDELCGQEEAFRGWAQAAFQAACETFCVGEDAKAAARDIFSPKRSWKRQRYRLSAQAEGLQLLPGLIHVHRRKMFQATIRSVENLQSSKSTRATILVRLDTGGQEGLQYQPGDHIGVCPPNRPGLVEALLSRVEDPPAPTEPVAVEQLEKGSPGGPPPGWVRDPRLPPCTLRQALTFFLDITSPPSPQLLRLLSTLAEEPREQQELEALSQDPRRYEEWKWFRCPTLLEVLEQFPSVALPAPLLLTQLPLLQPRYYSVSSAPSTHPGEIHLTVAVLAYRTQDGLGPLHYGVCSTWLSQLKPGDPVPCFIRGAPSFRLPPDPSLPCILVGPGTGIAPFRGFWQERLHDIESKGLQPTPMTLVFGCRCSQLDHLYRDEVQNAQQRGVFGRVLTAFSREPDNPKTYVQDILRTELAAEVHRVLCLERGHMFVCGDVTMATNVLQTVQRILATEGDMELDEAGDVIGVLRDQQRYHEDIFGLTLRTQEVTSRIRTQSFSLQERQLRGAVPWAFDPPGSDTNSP

[2] = biological target: T2, Nitric oxide synthase, inducible (Homo sapiens, UniProt P35228); assay: Inhibition of cytokine-induced iNOS activity in human DLD1 cells after 24 hrs; format: cell-based, DLD-1
Outline: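 DLD-1 cells were seeded 3 days ahead, then given fresh medium with 20 ng/mL IFNγ, 4 ng/mL TNFα, 2 ng/mL IL1β and 1 mM L-arginine. Compound titrations in 50 mM Hepes pH 7.4 were added at eight concentrations for 24 h at 37 °C, 5% CO2. Nitrite was read with Griess reagent at 540 nm.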

[3] = biological target: T2, Nitric oxide synthase, inducible; assay: Inhibition of human iNOS expressed in human DLD1 cells after 1 hr; format: cell-based, DLD-1
Outline: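 Human iNOS endogenously expressed in DLD-1 cells, eight compound concentrations. Incubated 1 h at 37 °C in 50 mM Hepes with 10 nM [3H]arginine, [14C]citrulline internal standard, β-NADP+, G6P, MgCl2, G6P dehydrogenase, FAD, FMN and BH4. [3H]citrulline was separated on cation-exchange resin and counted; AMT defined background.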

Nitric oxide synthase 1 [4] = biological target: T3, Nitric oxide synthase 1 (Homo sapiens, UniProt P29475); assay: Inhibition of human nNOS expressed in insect SF9 cells after 1 hr
Homo sapiens = species: Homo sapiens; assay: Selectivity for human eNOS to human iNOS
Outline: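 Ratio of eNOS IC50 to iNOS IC50, both from [3H]arginine→[3H]citrulline conversion. iNOS was endogenous to DLD-1 cells; eNOS was human recombinant expressed in SF9 cells. Each used 10 nM [3H]arginine with NADP+/G6P/FAD/FMN/BH4 cofactors in 50 mM Hepes for 1 h at 37 °C. The eNOS reaction also had calmodulin, CaCl2 and glutathione. Citrulline was separated by cation exchange and counted. IC50s came from eight concentrations, as geometric means of ≥3 runs.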

Nitric oxide synthase 1 [5] = biological target: T3, Nitric oxide synthase 1; assay: Inhibition of human nNOS expressed in insect SF9 cells at 10 uM after 1 hr
Outline: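 Human recombinant nNOS expressed in SF9 cells, incubated with test compound, 10 nM [3H]arginine and [14C]citrulline (80–120 nM) internal standard in 50 mM Hepes for 1 h at 37 °C. Cofactors were β-NADP+, G6P, MgCl2, G6P dehydrogenase, FAD, FMN, BH4, 25 nM calmodulin, 0.5 mM CaCl2 and 3.5 mM glutathione. After MES stop and cation-exchange filtration, [3H]citrulline was counted; background came from 10 µM AMT.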

[6] = biological target: T2, Nitric oxide synthase, inducible; assay: Inhibition of human iNOS expressed in human DLD1 cells at 10 uM after 1 hr; format: cell-based; details: DLD-1
[7] = biological target: T2, Nitric oxide synthase, inducible; assay: Inhibition of cytokine-induced iNOS activity in human DLD1 cells at 10 uM after 24 hrs; format: cell-based; details: DLD-1
Nitric oxide synthase 3 = biological target: T4, Nitric oxide synthase 3 (Homo sapiens, UniProt P29474); assay: Inhibition of human eNOS expressed in insect SF9 cells after 1 hr
T4 sequence (P29474 whole entry): T1 sequence (whole entry)
Outline: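 Human recombinant eNOS from SF9 cells, tested at eight concentrations. Conditions: 10 nM [3H]arginine with NADP+/G6P/G6PDH, MgCl2, FAD, FMN, BH4, plus 25 nM calmodulin, 0.5 mM CaCl2 and 3.5 mM glutathione, in 50 mM Hepes for 1 h at 37 °C. Citrulline was resin-separated and counted, with AMT background. IC50 from one-site fit, geometric mean of ≥3 runs.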

T2 sequence (P35228 whole entry): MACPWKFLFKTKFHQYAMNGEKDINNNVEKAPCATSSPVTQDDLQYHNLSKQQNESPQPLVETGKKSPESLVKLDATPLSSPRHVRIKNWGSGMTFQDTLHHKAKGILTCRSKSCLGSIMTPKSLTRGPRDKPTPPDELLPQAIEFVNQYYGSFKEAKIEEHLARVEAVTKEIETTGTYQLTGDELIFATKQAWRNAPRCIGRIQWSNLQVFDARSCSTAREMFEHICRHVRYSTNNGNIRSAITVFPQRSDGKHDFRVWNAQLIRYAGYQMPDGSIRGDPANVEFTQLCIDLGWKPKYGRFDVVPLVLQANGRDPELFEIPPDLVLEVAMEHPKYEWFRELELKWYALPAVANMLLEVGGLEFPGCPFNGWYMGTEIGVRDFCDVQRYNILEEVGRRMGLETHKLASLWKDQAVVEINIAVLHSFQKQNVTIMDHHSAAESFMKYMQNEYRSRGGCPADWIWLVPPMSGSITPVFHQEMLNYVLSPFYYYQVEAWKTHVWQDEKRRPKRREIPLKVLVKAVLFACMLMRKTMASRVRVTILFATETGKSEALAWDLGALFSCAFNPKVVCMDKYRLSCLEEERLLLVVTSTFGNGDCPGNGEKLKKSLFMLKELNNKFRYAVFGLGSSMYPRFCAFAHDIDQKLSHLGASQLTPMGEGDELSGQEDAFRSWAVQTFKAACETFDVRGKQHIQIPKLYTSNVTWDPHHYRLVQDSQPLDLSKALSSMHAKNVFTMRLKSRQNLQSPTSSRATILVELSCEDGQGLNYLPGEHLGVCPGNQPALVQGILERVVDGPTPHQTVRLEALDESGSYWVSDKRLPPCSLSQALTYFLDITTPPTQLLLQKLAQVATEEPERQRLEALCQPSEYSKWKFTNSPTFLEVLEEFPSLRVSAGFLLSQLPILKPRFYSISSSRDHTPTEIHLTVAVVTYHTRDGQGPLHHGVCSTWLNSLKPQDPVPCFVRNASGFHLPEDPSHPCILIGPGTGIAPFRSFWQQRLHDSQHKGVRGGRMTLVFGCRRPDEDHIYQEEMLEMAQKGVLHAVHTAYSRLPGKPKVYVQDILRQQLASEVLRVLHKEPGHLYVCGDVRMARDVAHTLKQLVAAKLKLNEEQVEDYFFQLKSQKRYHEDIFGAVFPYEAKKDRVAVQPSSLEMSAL
T3 sequence (P29475 whole entry): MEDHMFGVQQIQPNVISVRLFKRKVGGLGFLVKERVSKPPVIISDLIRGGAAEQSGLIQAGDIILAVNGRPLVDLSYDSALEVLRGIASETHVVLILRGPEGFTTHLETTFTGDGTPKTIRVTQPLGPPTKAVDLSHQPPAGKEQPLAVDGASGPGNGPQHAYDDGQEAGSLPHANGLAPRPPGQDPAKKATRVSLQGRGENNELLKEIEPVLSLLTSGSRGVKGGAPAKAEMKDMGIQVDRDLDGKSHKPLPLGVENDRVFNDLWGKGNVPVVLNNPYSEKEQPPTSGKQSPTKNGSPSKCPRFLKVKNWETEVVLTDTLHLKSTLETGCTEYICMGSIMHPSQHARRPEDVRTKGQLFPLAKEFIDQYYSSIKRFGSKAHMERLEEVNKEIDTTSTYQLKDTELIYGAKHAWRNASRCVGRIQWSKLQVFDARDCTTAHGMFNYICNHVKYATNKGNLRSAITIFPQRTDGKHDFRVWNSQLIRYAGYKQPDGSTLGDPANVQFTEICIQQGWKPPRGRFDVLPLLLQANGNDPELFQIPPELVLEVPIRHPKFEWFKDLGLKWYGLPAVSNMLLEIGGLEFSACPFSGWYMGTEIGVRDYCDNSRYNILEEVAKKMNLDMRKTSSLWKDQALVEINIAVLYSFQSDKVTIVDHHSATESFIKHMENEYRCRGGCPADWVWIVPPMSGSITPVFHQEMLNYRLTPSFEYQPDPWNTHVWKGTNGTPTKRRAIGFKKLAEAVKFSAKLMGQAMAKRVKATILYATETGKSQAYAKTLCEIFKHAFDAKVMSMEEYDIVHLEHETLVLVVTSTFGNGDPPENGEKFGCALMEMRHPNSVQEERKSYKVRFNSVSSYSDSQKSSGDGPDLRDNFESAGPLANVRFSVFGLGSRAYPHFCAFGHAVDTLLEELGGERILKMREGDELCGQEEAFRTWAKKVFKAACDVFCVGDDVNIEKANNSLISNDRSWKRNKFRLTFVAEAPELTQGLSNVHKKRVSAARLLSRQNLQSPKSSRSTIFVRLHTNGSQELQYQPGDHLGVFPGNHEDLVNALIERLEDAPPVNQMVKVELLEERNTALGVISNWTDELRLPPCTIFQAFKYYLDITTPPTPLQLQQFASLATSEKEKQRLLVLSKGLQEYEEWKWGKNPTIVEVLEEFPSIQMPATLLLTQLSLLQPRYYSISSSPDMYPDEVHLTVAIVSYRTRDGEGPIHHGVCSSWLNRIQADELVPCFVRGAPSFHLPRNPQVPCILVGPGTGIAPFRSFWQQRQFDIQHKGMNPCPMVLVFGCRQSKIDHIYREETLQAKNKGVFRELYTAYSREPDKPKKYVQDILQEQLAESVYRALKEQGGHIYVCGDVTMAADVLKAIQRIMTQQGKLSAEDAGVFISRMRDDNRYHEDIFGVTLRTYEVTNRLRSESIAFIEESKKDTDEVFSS

SMILES	inhibition [1] [%]	IC50 [2] [µM]	IC50 [3] [µM]	IC50 (Nitric oxide synthase 1 [4]) [µM]	Ratio IC50 (Homo sapiens)	inhibition (Nitric oxide synthase 1 [5]) [%]	inhibition [6] [%]	inhibition [7] [%]	IC50 (Nitric oxide synthase 3) [µM]
CC(C)CN(Cc1cc(Cl)ccc1C#N)[C@@H]1CCCN(C)C1	0	0.66	0.47	4.9	> 15	–	–	–	–
N#Cc1ccc(Cl)cc1CN(c1ccccc1)C1CCNCC1	0	8	0.66	–	> 15	33	–	–	–
CN1CCC(N(C)Cc2ccccc2[N+](=O)[O-])CC1	–	–	–	–	–	–	< 15	< 15	–
CCCN(Cc1cc(Cl)ccc1C#N)C1CCNCC1	–	0.28	0.13	0.14	13	–	–	–	1.7
CN1CCC(N(C)Cc2cc([N+](=O)[O-])ccc2Cl)CC1	–	–	–	–	–	–	< 15	< 15	–
CC(C)CN(Cc1cc(Cl)ccc1C#N)C1CCCNC1 (stereo unspecified)	15	1.2	0.29	2.5	> 15	–	–	–	–
CN(Cc1cc(Cl)ccc1C#N)C1CCN(CC2CC2)CC1	–	3.5	0.25	0.53	3	–	–	–	0.86
CC(C)CN(Cc1cc(Cl)ccc1C#N)[C@H]1CCCNC1	0	0.57	0.33	5.3	> 25	–	–	–	–
CN1CCC(N(C)Cc2cc(Cl)ccc2Br)CC1	–	–	0.42	0.59	2	–	–	51	0.82
CN(Cc1cc(Cl)ccc1C#N)C1CCNC1 (stereo unspecified)	–	–	1.2	1.2	3	–	–	33	4
N#Cc1ccc(Cl)cc1CN(CC1CC1)C1CCNCC1	–	1.4	0.16	0.748	13	–	–	–	2.1
CN(Cc1cc(Cl)ccc1C#N)C1CCCNCC1 (stereo unspecified)	–	–	0.66	1.2	7	–	–	31	4.4
CN(Cc1cc(Cl)ccc1C#N)C1CCN(CCc2ccccc2)CC1	–	3.3	0.3	0.15	1	–	–	–	0.22
CCN(Cc1cc(Cl)ccc1C#N)C1CCNCC1	–	0.58	0.1	0.36	10	–	–	–	1
N#Cc1ccc(Cl)cc1CN(C1CCCC1)C1CCNCC1	1	6.7	1.5	–	> 7	24	–	–	–
CCCCN1CCC(N(C)Cc2cc(Cl)ccc2C#N)CC1	–	3.8	0.34	0.42	2	–	–	–	0.68
CN1CCC(N(C)Cc2cc(Cl)ccc2C#N)CC1	–	3.7	0.29	0.54	3	–	–	–	0.77
CC(=N)NCCSCC[C@H](N)C(=O)O [GW-274150]	< 15	–	0.22	8.4	> 45	–	–	26	–

SMILES	inhibition [1] [%]	IC50 [2] [µM]	IC50 [3] [µM]	IC50 (Nitric oxide synthase 1 [4]) [µM]	Ratio IC50 (Homo sapiens)	inhibition (Nitric oxide synthase 1 [5]) [%]	inhibition [6] [%]	inhibition [7] [%]	IC50 (Nitric oxide synthase 3) [µM]
CC(=N)NCCCC[C@H](N)C(=O)O [L-NIL]	–	31	0.28	6	9	–	–	–	2.5
COc1ccc(C#N)c(CN(C)C2CCN(C)CC2)c1	–	–	5.1	–	–	–	–	< 15	–
CN1CCC(N(C)Cc2cc(Br)ccc2C#N)CC1	–	3.7	0.21	0.53	4	–	–	–	0.81
CN1CCC(N(C)Cc2cc(Cl)ccc2[N+](=O)[O-])CC1	–	1.1	0.09	0.08	2	–	–	–	0.18
CCN1CCC(N(C)Cc2cc(Cl)ccc2C#N)CC1	–	4.5	0.37	0.37	1	–	–	–	0.45
CN(Cc1cc(Cl)ccc1C#N)C1CCCNC1 (stereo unspecified)	–	4.4	0.18	0.19	5	–	–	–	0.983
CN1CCC(N(C)Cc2ccccc2)CC1	–	–	–	–	–	–	< 15	< 15	–
CC(C)N(Cc1cc(Cl)ccc1C#N)C1CCNCC1	–	0.38	0.032	0.19	18	–	–	–	0.57
CC(C)CN(Cc1cc(Cl)ccc1C#N)C1CCNCC1	20	0.57	0.39	1.9	> 25	–	–	–	–
CN1CCC(N(C)Cc2cc(Cl)ccc2C(F)(F)F)CC1	–	–	0.7	0.78	2	–	–	48	1.4
CN(Cc1cc(Cl)ccc1C#N)C1CCNCC1	–	5.9	0.33	0.35	3	–	–	–	1.1
CC(C)CN(Cc1cc(Cl)ccc1C#N)[C@@H]1CCCNC1	23	1.5	0.26	1.2	> 25	–	–	–	–
CC(C)CN1CCC(N(C)Cc2cc(Cl)ccc2C#N)CC1	–	3.2	0.4	0.6	1	–	–	–	0.54
N#Cc1ccc(C(=O)N2CCC3(CC2)N=C(N)c2c(F)ccc(F)c2N3)cn1	< 15	–	–	–	–	–	–	–	–
CCCN1CCC(N(C)Cc2cc(Cl)ccc2C#N)CC1	–	4.4	0.67	0.81	2	–	–	–	1.1
CCCCN(Cc1cc(Cl)ccc1C#N)C1CCNCC1	–	5	0.57	–	–	–	–	–	–
CC(C)CN(Cc1cc(Cl)ccc1C#N)[C@H]1CCCN(C)C1	0	0.32	0.72	6.5	> 50	–	–	–	–
CN(Cc1cc(Cl)ccc1C#N)C1CCN(Cc2ccccc2)CC1	–	3.5	0.27	1.8	16	–	–	–	4.3
